Test results: paper PMC9302689 (British Journal of Clinical Pharmacology, 2022)
pIC50, pKi: −log10 of the molar value.

How the values were obtained:
α1A‐adrenoceptor = target: T1, α1A‐adrenoceptor (Homo sapiens, UniProt P35348); experiment: In vitro binding affinity, α1A-adrenoceptor; settings: read-out: Ki, α1A-adrenoceptor; preclinical in vitro panel
T1 sequence (P35348 1-466): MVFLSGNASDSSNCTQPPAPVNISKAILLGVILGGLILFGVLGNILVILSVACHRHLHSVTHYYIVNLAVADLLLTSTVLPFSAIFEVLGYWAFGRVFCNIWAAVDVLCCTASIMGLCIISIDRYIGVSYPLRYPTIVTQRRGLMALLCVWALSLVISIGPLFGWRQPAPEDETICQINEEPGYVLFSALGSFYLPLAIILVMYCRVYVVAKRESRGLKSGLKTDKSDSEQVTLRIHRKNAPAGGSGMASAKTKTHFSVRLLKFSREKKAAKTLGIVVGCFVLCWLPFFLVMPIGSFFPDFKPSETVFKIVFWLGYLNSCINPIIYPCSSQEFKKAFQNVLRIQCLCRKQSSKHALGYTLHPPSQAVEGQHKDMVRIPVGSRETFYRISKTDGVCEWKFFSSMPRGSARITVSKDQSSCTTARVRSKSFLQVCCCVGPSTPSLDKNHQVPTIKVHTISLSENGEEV

[1] = Pharmacokinetics, first-in-human single ascending dose study; type: in vivo; settings: n = 8
Method in brief: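 Healthy men received a single fasted dose of 3–200 mg, with 8 on active drug per cohort. Plasma was sampled pre-dose and at 0.25–36 h. Drug was quantified by validated LC–MS/MS (LLOQ 1.00 ng/mL). Cmax, tmax, t1/2, AUClast and AUC∞ were calculated by noncompartmental analysis using actual elapsed sampling times.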

hERG channel = hERG channel (Homo sapiens, UniProt Q12809); experiment: In vitro hERG channel testing; type: biochemical
Sequence of hERG channel (Q12809 whole entry): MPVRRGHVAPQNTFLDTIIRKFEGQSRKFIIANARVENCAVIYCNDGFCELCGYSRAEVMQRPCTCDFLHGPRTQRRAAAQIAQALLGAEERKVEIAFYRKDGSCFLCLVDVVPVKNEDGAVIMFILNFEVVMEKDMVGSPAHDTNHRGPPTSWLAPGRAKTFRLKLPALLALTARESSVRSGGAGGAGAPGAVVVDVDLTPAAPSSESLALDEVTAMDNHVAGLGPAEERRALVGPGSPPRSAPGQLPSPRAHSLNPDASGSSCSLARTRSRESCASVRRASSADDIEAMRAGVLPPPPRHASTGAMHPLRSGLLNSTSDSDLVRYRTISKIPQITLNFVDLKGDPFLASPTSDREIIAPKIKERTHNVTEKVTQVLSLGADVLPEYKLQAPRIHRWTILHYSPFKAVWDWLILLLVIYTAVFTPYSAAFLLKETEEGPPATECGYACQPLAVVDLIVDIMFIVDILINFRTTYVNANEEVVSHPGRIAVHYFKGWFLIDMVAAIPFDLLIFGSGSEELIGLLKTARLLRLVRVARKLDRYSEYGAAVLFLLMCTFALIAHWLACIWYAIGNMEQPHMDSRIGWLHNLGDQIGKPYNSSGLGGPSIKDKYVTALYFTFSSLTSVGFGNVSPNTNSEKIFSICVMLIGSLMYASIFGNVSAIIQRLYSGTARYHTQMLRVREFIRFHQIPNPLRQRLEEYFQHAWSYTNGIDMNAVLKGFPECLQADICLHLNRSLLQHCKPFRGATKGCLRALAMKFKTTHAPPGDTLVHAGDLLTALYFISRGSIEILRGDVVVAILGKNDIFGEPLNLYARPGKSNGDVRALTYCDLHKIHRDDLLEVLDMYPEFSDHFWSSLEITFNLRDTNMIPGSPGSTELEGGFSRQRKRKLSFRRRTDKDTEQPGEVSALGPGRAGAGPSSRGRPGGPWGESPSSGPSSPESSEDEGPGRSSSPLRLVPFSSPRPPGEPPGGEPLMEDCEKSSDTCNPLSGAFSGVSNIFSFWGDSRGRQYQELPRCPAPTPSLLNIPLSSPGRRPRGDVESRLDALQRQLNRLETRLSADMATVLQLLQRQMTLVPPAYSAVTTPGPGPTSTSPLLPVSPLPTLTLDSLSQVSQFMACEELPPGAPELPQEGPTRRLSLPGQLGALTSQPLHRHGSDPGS

Compound: CN1CCC23CCCCC2C1Cc1ccc(C(N)=O)cc13 (stereo not drawn) [ALKS 7119, (9α, 13α)‐17‐methylmorphinan‐3‐carboxamide]
- pKi (α1A‐adrenoceptor): 6.01
- AUC infinite/dose ([1]; 3 mg single oral dose): 33.34
- AUClast, mean (SD) ([1]; 3 mg single oral dose): 85.88 (25.56) hr*ng/ml
- AUClast, range ([1]; 3 mg single oral dose): 57.37 to 129.02 ng·h/mL
- AUC∞, mean (SD) ([1]; 3 mg single oral dose): 100.03 (25.04) hr*ng/ml
- AUC∞, range ([1]; 3 mg single oral dose): 73.65 to 140.04 ng·h/mL
- Cmax, mean (SD) ([1]; 3 mg single oral dose): 8.33 (2.78) ng/ml
- Cmax, range ([1]; 3 mg single oral dose): 5.87 to 13.20 ng/mL
- Cmax/dose ([1]; 3 mg single oral dose): 2.78
- t1/2, mean (SD) ([1]; 3 mg single oral dose): 6.98(1.16) h
- t1/2, range ([1]; 3 mg single oral dose): 5.20 to 8.77 h
- tmax, median ([1]; 3 mg single oral dose): 2.02 h
- tmax, range ([1]; 3 mg single oral dose): 2.00 to 4.15 h
- AUC infinite/dose ([1]; 10 mg single oral dose): 29.54
- AUClast, mean (SD) ([1]; 10 mg single oral dose): 272.60 (35.69) hr*ng/ml
- AUClast, range ([1]; 10 mg single oral dose): 198.45 to 321.20 ng·h/mL
- AUC∞, mean (SD) ([1]; 10 mg single oral dose): 295.38 (32.29) hr*ng/ml
- AUC∞, range ([1]; 10 mg single oral dose): 233.76 to 338.34 ng·h/mL
- Cmax, mean (SD) ([1]; 10 mg single oral dose): 25.33 (3.91) ng/ml
- Cmax, range ([1]; 10 mg single oral dose): 20.40 to 32.30 ng/mL
- Cmax/dose ([1]; 10 mg single oral dose): 2.53
- t1/2, mean (SD) ([1]; 10 mg single oral dose): 8.51 (0.89) h
- t1/2, range ([1]; 10 mg single oral dose): 7.01 to 9.45 h
- tmax, median ([1]; 10 mg single oral dose): 2.00 h
- tmax, range ([1]; 10 mg single oral dose): 1.00 to 2.00 h
- AUC infinite/dose ([1]; 25 mg single oral dose): 29.25
- AUClast, mean (SD) ([1]; 25 mg single oral dose): 703.56 (89.80) hr*ng/ml
- AUClast, range ([1]; 25 mg single oral dose): 608.46 to 864.96 ng·h/mL
- AUC∞, mean (SD) ([1]; 25 mg single oral dose): 731.29 (87.27) hr*ng/ml
- AUC∞, range ([1]; 25 mg single oral dose): 640.06 to 883.94 ng·h/mL
- Cmax, mean (SD) ([1]; 25 mg single oral dose): 74.51 (16.19) ng/ml
- Cmax, range ([1]; 25 mg single oral dose): 51.00 to 93.00 ng/mL
- Cmax/dose ([1]; 25 mg single oral dose): 2.98
- t1/2, mean (SD) ([1]; 25 mg single oral dose): 7.81 (0.83) h
- t1/2, range ([1]; 25 mg single oral dose): 6.78 to 9.41 h
- tmax, median ([1]; 25 mg single oral dose): 1.00 h
- tmax, range ([1]; 25 mg single oral dose): 1.00 to 2.00 h
- AUC infinite/dose ([1]; 50 mg single oral dose): 30.94
- AUClast, mean (SD) ([1]; 50 mg single oral dose): 1473.57 (203.53) hr*ng/ml
- AUClast, range ([1]; 50 mg single oral dose): 1234.86 to 1780.97 ng·h/mL
- AUC∞, mean (SD) ([1]; 50 mg single oral dose): 1547.06 (196.89) hr*ng/ml
- AUC∞, range ([1]; 50 mg single oral dose): 1277.55 to 1828.84 ng·h/mL
- Cmax, mean (SD) ([1]; 50 mg single oral dose): 140.00 (32.44) ng/ml
- Cmax, range ([1]; 50 mg single oral dose): 103.00 to 190.00 ng/mL
- Cmax/dose ([1]; 50 mg single oral dose): 2.80
- t1/2, mean (SD) ([1]; 50 mg single oral dose): 7.81 (0.69) h
- t1/2, range ([1]; 50 mg single oral dose): 6.99 to 8.68 h
- tmax, median ([1]; 50 mg single oral dose): 1.53 h
- tmax, range ([1]; 50 mg single oral dose): 1.00 to 4.00 h
- AUC infinite/dose ([1]; 75 mg single oral dose): 33.98
- AUClast, mean (SD) ([1]; 75 mg single oral dose): 2406.33 (373.64) hr*ng/ml
- AUClast, range ([1]; 75 mg single oral dose): 1732.82 to 2969.47 ng·h/mL
- AUC∞, mean (SD) ([1]; 75 mg single oral dose): 2548.51 (468.23) hr*ng/ml
- AUC∞, range ([1]; 75 mg single oral dose): 1772.06 to 3367.86 ng·h/mL
- Cmax, mean (SD) ([1]; 75 mg single oral dose): 225.50 (40.59) ng/ml
- Cmax, range ([1]; 75 mg single oral dose): 190.00 to 302.00 ng/mL
- Cmax/dose ([1]; 75 mg single oral dose): 3.01
- t1/2, mean (SD) ([1]; 75 mg single oral dose): 8.42 (1.63) h
- t1/2, range ([1]; 75 mg single oral dose): 6.84 to 12.01 h
- tmax, median ([1]; 75 mg single oral dose): 1.50 h
- tmax, range ([1]; 75 mg single oral dose): 0.50 to 4.00 h
- AUC infinite/dose ([1]; 100 mg single oral dose): 31.36
- AUClast, mean (SD) ([1]; 100 mg single oral dose): 3027.23 (600.53) hr*ng/ml
- AUClast, range ([1]; 100 mg single oral dose): 2340.29 to 4326.23 ng·h/mL
- AUC∞, mean (SD) ([1]; 100 mg single oral dose): 3136.45 (634.60) hr*ng/ml
- AUC∞, range ([1]; 100 mg single oral dose): 2418.74 to 4525.46 ng·h/mL
- Cmax, mean (SD) ([1]; 100 mg single oral dose): 307.63 (75.28) ng/ml
- Cmax, range ([1]; 100 mg single oral dose): 224.00 to 465.00 ng/mL
- Cmax/dose ([1]; 100 mg single oral dose): 3.08
- t1/2, mean (SD) ([1]; 100 mg single oral dose): 7.63 (0.93) h
- t1/2, range ([1]; 100 mg single oral dose): 6.36 to 8.84 h
- tmax, median ([1]; 100 mg single oral dose): 1.50 h
- tmax, range ([1]; 100 mg single oral dose): 1.00 to 4.08 h
- AUC infinite/dose ([1]; 125 mg single oral dose): 33.50
- AUClast, mean (SD) ([1]; 125 mg single oral dose): 4059.17 (809.98) hr*ng/ml
- AUClast, range ([1]; 125 mg single oral dose): 3120.58 to 5579.28 ng·h/mL
- AUC∞, mean (SD) ([1]; 125 mg single oral dose): 4187.59 (840.18) hr*ng/ml
- AUC∞, range ([1]; 125 mg single oral dose): 3188.91 to 5732.16 ng·h/mL
- Cmax, range ([1]; 125 mg single oral dose): 315.00 to 745.00 ng/mL
- Cmax/dose ([1]; 125 mg single oral dose): 3.58
- t1/2, mean (SD) ([1]; 125 mg single oral dose): 7.26 (0.99) h
- t1/2, range ([1]; 125 mg single oral dose): 6.06 to 8.72 h
- tmax, median ([1]; 125 mg single oral dose): 2.00 h
- tmax, range ([1]; 125 mg single oral dose): 2.00 to 4.00 h
- AUC infinite/dose ([1]; 150 mg single oral dose): 30.22
- AUClast, mean (SD) ([1]; 150 mg single oral dose): 4361.53 (782.96) hr*ng/ml
- AUClast, range ([1]; 150 mg single oral dose): 3622.31 to 6015.06 ng·h/mL
- AUC∞, mean (SD) ([1]; 150 mg single oral dose): 4533.66 (862.77) hr*ng/ml
- AUC∞, range ([1]; 150 mg single oral dose): 3790.65 to 6362.63 ng·h/mL
- Cmax, mean (SD) ([1]; 150 mg single oral dose): 413.38 (65.38) ng/ml
- Cmax, range ([1]; 150 mg single oral dose): 314.00 to 540.00 ng/mL
- Cmax/dose ([1]; 150 mg single oral dose): 2.76
- t1/2, mean (SD) ([1]; 150 mg single oral dose): 7.53 (0.88) h
- t1/2, range ([1]; 150 mg single oral dose): 6.10 to 8.51 h
- tmax, median ([1]; 150 mg single oral dose): 2.00 h
- tmax, range ([1]; 150 mg single oral dose): 1.00 to 4.00 h
- AUC infinite/dose ([1]; 175 mg single oral dose): 34.02
- AUClast, mean (SD) ([1]; 175 mg single oral dose): 5754.94 (1013.23) hr*ng/ml
- AUClast, range ([1]; 175 mg single oral dose): 4681.45 to 7356.86 ng·h/mL
- AUC∞, mean (SD) ([1]; 175 mg single oral dose): 5954.09 (1047.00) hr*ng/ml
- AUC∞, range ([1]; 175 mg single oral dose): 4820.27 to 7488.93 ng·h/mL
- Cmax, mean (SD) ([1]; 175 mg single oral dose): 660.63 (167.66) ng/ml
- Cmax, range ([1]; 175 mg single oral dose): 451.00 to 893.00 ng/mL
- Cmax/dose ([1]; 175 mg single oral dose): 3.78
- t1/2, mean (SD) ([1]; 175 mg single oral dose): 7.48 (0.87) h
- t1/2, range ([1]; 175 mg single oral dose): 5.91 to 8.83 h
- tmax, median ([1]; 175 mg single oral dose): 2.01 h
- tmax, range ([1]; 175 mg single oral dose): 1.02 to 4.00 h
- AUC infinite/dose ([1]; 200 mg single oral dose): 33.61
- AUClast, mean (SD) ([1]; 200 mg single oral dose): 6490.47 (1144.87) hr*ng/ml
- AUClast, range ([1]; 200 mg single oral dose): 5120.43 to 8737.25 ng·h/mL
- AUC∞, mean (SD) ([1]; 200 mg single oral dose): 6721.82 (1227.19) hr*ng/ml
- AUC∞, range ([1]; 200 mg single oral dose): 5273.49 to 9126.15 ng·h/mL
- Cmax, mean (SD) ([1]; 200 mg single oral dose): 656.00 (104.74) ng/ml
- Cmax, range ([1]; 200 mg single oral dose): 491.00 to 795.00 ng/mL
- Cmax/dose ([1]; 200 mg single oral dose): 3.28
- t1/2, mean (SD) ([1]; 200 mg single oral dose): 7.35 (0.58) h
- t1/2, range ([1]; 200 mg single oral dose): 6.72 to 8.33 h
- tmax, median ([1]; 200 mg single oral dose): 3.00 h
- tmax, range ([1]; 200 mg single oral dose): 1.00 to 4.00 h
- hERG IC50 (hERG channel): 54.3488 µg/mL
- pIC50 (hERG channel; read-out: hERG IC50): 3.72
